According to the EternaBench riboswitch data:

System: MS2 coat protein
Assay: apparent Kd, MS2 coat protein; higher = weaker binding; RNA-MaP array; FMN 200 µM where present
Summary of the method: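 The titrant was SNAP-549-labelled MS2 coat protein, run from 0.7 or 1.5 nM in doubling steps to 3 µM. It was applied to designs transcribed by stalled E. coli RNA polymerase on Illumina sequencing-chip clusters, without ligand first and then with constant ligand, in 100 mM Tris-HCl pH 7.5, 80 mM KCl, 4 mM MgCl2, BSA, DTT, yeast tRNA and Tween-20. The apparent Kd is the median of filtered per-cluster binding-curve fits, with green signal normalised to red-channel RNA signal and control-cluster median Fmax.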

[1] = designed as: OFF switch for flavin mononucleotide, no ligand
[2] = ligand present: flavin mononucleotide, designed as: OFF switch for flavin mononucleotide
[3] = designed as: ON switch for flavin mononucleotide, no ligand
[4] = ligand present: flavin mononucleotide, designed as: ON switch for flavin mononucleotide

Sequence	apparent Kd [1] [nM]	apparent Kd [2] [nM]	apparent Kd [3] [nM]	apparent Kd [4] [nM]
UCCUUCUGUUGAGGAUAUGUAAGACAGCGGCUGCUAUGGCGACACGCUGAUACAGAAGGCAACAUGAGGAUCACCCAUGUUCAA	19.2	145		
GUAGUGUGAGGAUAUGAUUAAUAGAAGGGAAUGCGACUGCAUCAGAAGGCACAUGAGGAUCACCCAUGUAUGAA	19.5	29.2		
CGCUAGGAUGGGUCUAAUGGACCUCAGGAUAUGCUUGUACAUGAGGAUCACCCAUGUAAUAUUGUGCAGAAGGGAGGAUCCACG			18.9	6.56
AGUGUAGAGGUGAAGCGAAUUACUGAGGAUAUGACAUGAGGAUCACCCAUGUACACAUCCUCAGGUCAGAAGGCAGUGGUUCUU	5.62	4.8		
AAUAAGCUAGGAUAUACAUGAGGAUCACCCAUGUGAGGGCACCGCCGGCGCGGGCCCGGUAGAAGGAGCAAUAA	14.2	13.2		
ACAAAUGGAGGAUAUACAUGAGGAUCACCCAUGUUUAUCCUACAUAUGUGAUAAUAAUGUAGAAGGCCAUUUGA	12.5	16.2		
CAAUGGUUCCUUAUACUCUCGUCACAUGAGGAUCACCCAUGUAGAAGGCAGCCGGGCUGUCAGGCUGAGGAUAUACAUUUAAAA	17.8	54.9		
UCGUAUAAGGGCAUUACACAUGAGGAUCACCCAUGUACGUUAGAGGAUAUGCAUUUCAGUCGAACGUAGAAGGCUAGAGAAGGG	117	100		
AUGUUACAUGAGGAUCACCCAUGUGAGGAUAUGUGUACCCGUAAAAAAGUGUCGGGCCACAGAAGGCAUUUGGA	47.3	75		
GUUUAGUGAGGAUAUGUGGCAUCGCUCGAGCGCGGUCGGCUACAGAAGGCACAUGAGGAUCACCCAUGUUUCUC	41.8	471		
GCGUCAGGAGGAUAUACAUGAGGAUCACCCAUGUAACACGGGAUCGUCGUUUAGUAGAGUAGAAGGCCUAUUGU	64.1	106		
GUACGGAAGGAGAAGGGCUAGGAGGUCCAGCUUAUGUGUGUUGCAACAUGAGGAUCACCCAUGUAGCAGGAUAUCCUUUGUACA	45.7	265		
GGUUAAUAUCGAGGAUAUGUCUAGACACAUGAGGAUCACCCAUGUAUGUGUAUAGAAGGCGAUAUUAACAGCAUGUUACAUGCU			40.8	16
GUAGCAUACCGAGGAUAUUCAGGGAAUAAAUAAACAUGAGGAUCACCCAUGUGGCGAAAGCCUAGGGAGAAGGCGGAAUGCUAC			83.6	21.5
AGAAAGGAAGGAUAUACAAGAAAGCUGGGCAACGUCUCAGAACAUGAGGAUCACCCAUGUAGAAGGUCCAGGAA	25.2	34.3		
CGAUGACUGGUGAGGAUAUCGUGUUCGAAAGAACGUGAGAAGGCACAUGAGGAUCACCCAUGUGAUCCUCAUCG	29.8	206		
GGUACCAUCACAGGAUAUGCUUUUCUUUGGGAAGCAGAAGGGUGUAACAUGAGGAUCACCCAUGUGGUGCCAGGGCGUUAGCCC			188	16.8
ACCAUGGUACAGAAGGGCAAUUUAUUUAUUUAUUAUUUAGUACUGCAUUGCAGGAUAUGUUUAACAUGAGGAUCACCCAUGUAC			31.8	21.4
GAUACACAUGAGGAUCACCCAUGUUAGGAUAUUAGCGGGAAAGCUGUCAAAACGCCGAUGAGAAGGAACAGGAG	40.6	31.4		
GAAAACGGAGAGGAUAUUUGAGAUCAAAGCUCCAAAGAAGGCUCCACAUGAGGAUCACCCAUGUGGUCUUCAAU	14.6	107		
AGCUACGUUUCGUAGCAGUGUCAUCGAGAAGGCCUUAAAACAUGAGGAUCACCCAUGUAUGCAUGGGAGGAUAUCGAUGAUACA			31.7	6.98
AAUAACAGAGGAUAUACUGUUUUAUGUGUUUAUUAUUUUGAACAUGAGGAUCACCCAUGUAGAAGGCUGAAUAA	23.9	21		
GCCAUCGCAUGAGGAUAUGGCACCGUUUCGGUGCCAGAAGGCAUGUCUUAAGACAUGAGGAUCACCCAUGUAGUUAAGAUGGCA			860	56.9
AUAGCUCUCUAGAAGGUCCAACCAGUAUACCAUCAGGUAUAUACGGUAGGGAGGAUAUGGGACAUGAGGAUCACCCAUGUGUAG			57.8	44.8
UUGUUGUAUGUAGGAUAUGCAUAUUGUUAUUAUGCAGAAGGACAUGAGGAUCACCCAUGUAUAUUAUUAUUAUAUGUUAUAUAU	23.5	27.8		
GCUGCUAUCACAGGAUAUUACAUGGGAAAGAGUACAUGAGGAUCACCCAUGUAAAAGAUCAUAAAUAAGAAGGGUGAUAGCAGC			150	256
UUACCUCAUGAGAAGGACAUGAGGAUCACCCAUGUAGGAUAUCGUGGGAGACUGGUAUUGAAUCUUCGGAUUCAAUACCAGUCU			375	29.7
GGAUCGAGUGUGAGGAUAUACCACUGGAUACAGUGGUAGAAGGCACAUGAGGAUCACCCAUGUCCCUACGAUCC	32.9	204		

Sequence	apparent Kd [1] [nM]	apparent Kd [2] [nM]	apparent Kd [3] [nM]	apparent Kd [4] [nM]
GACUGAUUGUAGAAGGUACUUGACAAUAUAUUUAAUUAUUGUAGACAUGAGGAUCACCCAUGUAGUAAGGAUAUACUUAUAACA			18.4	9.96
CGCAAGUAUACAUGAGGAUCACCCAUGUCAGAUAGGGUAAUCAGAAGGUACAAUUAGAGAUAGAGUAAGGAUAUGAAAUUUGCG			865	314
UGGUACUAGGGAGGAUAUGGGAAGAUACAUGAGGAUCACCCAUGUUUAAGAAUGCCGAGAGGCAACUAGAAGGCCCUAGGACCU			434	18.5
CUUUUGUGAGGAUAUCAGUAGUAAUACAAUAGUAUUACUACUGAGAAGGCACAUGAGGAUCACCCAUGUUCUUC	25.5	68.2		
CCAGAGACAUAAGGAUAUCGAGUGGAUAACACUCGAGAAGGUAUGUGAAAACAUGAGGAUCACCCAUGUGAUCAAUACUCUGGA			20.1	20.4
CGCUACUACCAGAAGGACAUGAGGAUCACCCAUGUAGGAUAUGGGUUACAAGUUCCUGUGUAAAGAAACUACGCUACGUAUGCG			715	31.7
UGAAAUCAUGUAGGAUAUGCAUGGCGAAGCUACGCAGAAGGACAUGAGGAUCACCCAUGUUCUGGCUACCGGAUACGGUGGCAA	22	105		
AAUAUAAGAGCUGGACUCUAAAGAACAUGAGGAUCACCCAUGUAGGAUAUCAGCACGAUAAGUGCUGAGAAGGACAACCAGCUC	14.1	14.6		
AACAAUCUAUCUGAGGAUAUCAUGAAAAAAACAUGAGGAUCACCCAUGUGCAGGAAAACUGCAUAUGAGAAGGCAGAUAGAUUGU			603	26.2
GGGUACAACGGAGGAUAUCAUGUAAAUACAUGAGGAUCACCCAUGUCGAUGGAGACAUCGGAGAUUGAGAAGGCCGAUGUACCG			160	8.88
ACUAUACGAGGAUAUACUGACGGGCCUCAGGCAUCCAUCAGACAUGAGGAUCACCCAUGUAGAAGGCGUAUACU	56.1	158		
AUUAUUUUGUAGAAGGACGACUAUUAAUAUAUCGUAGGAUAUACUAUUUACAUGAGGAUCACCCAUGUUUAAAUGGAACAAUGU	4.99	6.23		
AUUUAUGGCCAGAAGGACAUGAGGAUCACCCAUGUAGGAUAUGGACGAUUUUGCUCGGCGGUUUGUUUACGAAGCACCGGUGGU			12.8	6.91
CAGGAUAGAGGAUAUACAUAGAUACAGAUUCGUGUAAUCCUACAUGAGGAUCACCCAUGUAGAAGGCUAUCCUG	14.8	28.5		
UCAGGCUUCGAGAAGGACAUGAAUCGUAGCAUUGCUACGAUGAAUUAUACAUGAGGAUCACCCAUGUAGGAUAUCGGAGUCUGC		6.34		
ACAUCACAUGAGGAUCACCCAUGUCAGGAUAUCGACUGAACAGCUUCGGCUGUUCAGUCGAGAAGGGACAAUUA	66.5	131		
GAUAGUCCUGAGAAGGACAUGAGGAUCACCCAUGUGAUUAUACCAGUGCAAUGAAAGCACUGGAUGUAGGAUAUCAGGACUAUC	15.3	96.1		
AUACUCAUGUAAGGAUAUGCAGCCGUUUCGGCUGCAGAAGGUACUAUAAUACAUGAGGAUCACCCAUGUCUUUUUAAUUUUUAC			281	38.9
GCUUUUCUAGCCAAGUGGUAGAGCGCAGAAGGCCAACAUGAGGAUCACCCAUGUAUAAAGAACAUGGAGGAUAUGCGUCACCUU			73.7	6.5
CGGGCCGUCUACAUGAGGAUCACCCAUGUGACGGAAGUAACACAGGAUAUCCUCUAAUUGUAGACGGAGAAGGGUGGCCCGAAU			28.9	159
AGUUGUUCAGGAUAUGGUGUGUUAUACAUGAGGAUCACCCAUGUGGGUCCUGGUUUGGCCUCAGAAGGGAAUGUUG	636	518		
CUUUUGUGAGGAUAUCAUUAGUAAAAAAAUAAAAUUACUACUGAGAAGGCACAUGAGGAUCACCCAUGUUCCUC	35.5	233		
UAAUAUUUAUGAUAUUAUUACAUUAGAAGGCUAGACAUGUGGAUACAUGAGGAUCACCCAUGUAUAGAGGAUAUAGACAUAUAU	31.8	53.6		
CUCGAGUUAGGAUAUUGAACGUAACAAGCGGGAACUCCCGCCAAGAAGGAACAUGAGGAUCACCCAUGUGAAAC	21	21.3		
AGAUGACAAUGUCAUCUUCGUCGGACAUGAGGAUCACCCAUGUAGGAUAUGCUACUCAAAGAGUAGCAGAAGGACAUGUGUCUU	19.7	41.1		
UUGACAUUCAAGAAGGGUCACUCUACAUGAGGAUCACCCAUGUCUAUGGACAGGAUAUUGAUCGUCACCUGGUUAGCUUUCGGU			770	19
GGGUACAUCGGAGGAUAUCAUGUAAAUACAUGAGGAUCACCCAUGUCGAUGGAGACAUCGGAGAUUGAGAAGGCCGAUGUACCC			178	9.58
